# Screens (PubChem BioAssay)
# UPR CHOP act = activators of apoptotic CHOP UPR arm, primary screen, cell-based, CHO-CHOP luciferase reporter, luminescence, uHTS; UPR activation; percent of tunicamycin response over DMSO baseline; activation, % at 10 µM; 330,000 tested, 0.34% active; AID 449763, 2010;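 active = at 10 µM dose, activation of 40% or more, normalized to positive control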;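 note: 100% = tunicamycin at 10 µg/mL and 0% = DMSO alone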
#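 System: CHO CHOP reporter cells. Amount: 500 cells per well. Buffer or medium: F12 medium, 10% FBS. Compound dosing: one dose, 10 µM in 0.5% DMSO. Incubation: 6 h compound exposure at 37 °C after overnight seeding. Technique: Steady-Glo luciferase luminescence. Benchmarks: tunicamycin and DMSO controls.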
# Mdm2 ligase inh = MDM2-luciferase reporter signal enhancers, primary screen, MDM2 E3 ligase inhibitor project, cell-based, luminescence, 1536-well; E3 ubiquitin-protein ligase Mdm2 (Homo sapiens), Q00987; cell-based MDM2 ubiquitination luciferase reporter, 2 h; 0 = plate control, 100 = twice control, blank-subtracted; signal enhancement, % at 5 µM; 210,000 tested, 0.11% active;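 active = signal enhancement of 30% or more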;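 note: luminescence tracks abundance of the self-degrading MDM2-luciferase fusion protein; higher signal means inhibition of MDM2 E3 ligase activity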
# Target sequence (Q00987 whole entry, looked up, the tested form may be a part): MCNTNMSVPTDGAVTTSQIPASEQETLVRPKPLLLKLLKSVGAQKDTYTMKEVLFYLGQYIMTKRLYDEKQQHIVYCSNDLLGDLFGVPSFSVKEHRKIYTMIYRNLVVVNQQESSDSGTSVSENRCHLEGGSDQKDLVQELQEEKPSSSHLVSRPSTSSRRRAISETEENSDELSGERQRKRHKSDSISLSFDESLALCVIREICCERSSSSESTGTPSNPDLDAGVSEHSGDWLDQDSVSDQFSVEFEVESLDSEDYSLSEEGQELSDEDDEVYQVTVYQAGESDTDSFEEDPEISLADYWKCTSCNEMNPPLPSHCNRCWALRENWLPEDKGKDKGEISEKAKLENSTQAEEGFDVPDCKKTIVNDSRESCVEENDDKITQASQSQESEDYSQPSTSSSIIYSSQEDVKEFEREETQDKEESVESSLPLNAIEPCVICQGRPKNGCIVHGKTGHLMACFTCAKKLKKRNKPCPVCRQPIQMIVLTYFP
#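 Test system: mammalian cells stably expressing self-ubiquitinating, self-degrading MDM2 E3–luciferase fusion; Amount: 2000 cells in each well; Medium: DMEM; Schedule: 4 h settle plus 2 h compound, 37 °C; Technique: SteadyLite luciferase luminescence after 15 min room-temperature reagent incubation; Benchmarks: plate control and blank wells.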
# Mdm2-MdmX inh = inhibitors of human Mdm2-MdmX association, primary screen, cell-based, luminescence, split luciferase, SaOS-2, uHTS. Protein Mdm4 (Homo sapiens) + E3 ubiquitin-protein ligase Mdm2 (Homo sapiens), …. SaOS-2 split-luciferase Mdm2/MdmX complementation. inhibition, % at 8 µM. 330,000 tested, 3% active. AID 485346, 2010;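 active = inhibition of at least 50% at 8 µM in the primary screen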
# B2AR ag = beta2AR agonists driving receptor internalization, primary screen, cell-based, FAP fluorogen, flow cytometry; Am2.2-beta2AR cells; response, % (test concentration not listed); 340,000 tested, 0.43% active; Beta-2 adrenergic receptor (Homo sapiens), P07550;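 active = response above a set limit, near 3 SD of response in nonfluorescent compounds, cut at about 42% in these data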
# Dynein cargo inh = inhibitors of GR-EGFP nuclear translocation, primary screen, dynein cargo transport inhibitor project, imaging, high-content, 3617.4 mouse cells. AID 1381, 2008. test concentration mostly 20 µM; stimulated with dexamethasone, 1 µM; hits give low values. 220,000 tested, 0.47% active. z-score, hits read low;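 active = plate z-score of nuclear minus cytoplasmic receptor signal below a set negative limit, without overly bright fluorescence or cell loss, cut at about -3.5 in these data, passing the limit was not always enough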;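 note: z-score of nuclear minus cytoplasmic ring GR-EGFP intensity difference per well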
#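 Schedule: 48 h induction, then 1 h compound, then 30 min agonist, 37 °C. Buffer or medium: tetracycline-free induction medium containing charcoal-stripped FBS. Reagent: 1.0 µM final dexamethasone stimulus. Evaluation: nuclear versus cytoplasmic GR-EGFP signal, averaged per well. Signal: high-content fluorescence imaging after fixation.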
# UPR XBP1 act = activators of adaptive XBP1 UPR arm, primary screen, cell-based, CHO-XBP1 luciferase reporter, luminescence, uHTS; IRE1-XBP1 UPR activation; percent of tunicamycin response, DMSO as zero; activation, % at 20 µM; 330,000 tested, 0.33% active; AID 463104, 2010;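 active = versus positive control, 20 µM dose yields 30% or more activation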;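 note: 100% = tunicamycin at 10 µg/mL and 0% = DMSO only wells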
#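 Material: CHO cell line with stable XBP1 luciferase reporter; schedule: 16-18 h cell attachment at 37 °C, then 6 h compound exposure; signal: glow luminescence from Steady-Glo reagent; medium: serum-containing F12 medium, 10% FBS; benchmarks: tunicamycin 10 µg/mL and vehicle-only wells; read-out: percent activation relative to tunicamycin reference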
# Mdm2-MdmX conf = Mdm2-MdmX complex disruptors, retested hits, confirmation, luminescence, single concentration. shares compounds with Mdm2-MdmX inh. Mdm2-MdmX binding, luminescent assay. inhibition, % at 8 µM. 10,000 tested, 55% active; in the data active = inhibition above about 40%
# FLuc counter = full-length luciferase signal inhibition, confirmation, counter-screen for Mdm2/MdmX interaction inhibitor project, cell-based, single concentration, SaOS-2. shares compounds with Mdm2-MdmX inh. SaOS-2 full-length luciferase counterscreen, luminescence. inhibition, % at 8 µM. 6,200 tested, 77% active. AID 504607, 2011;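 active = mean inhibition at 8 µM reaching about 37%, which flags the compound as non-specific, limit read from the data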;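 note: p53-null SaOS-2 cells with luciferase driven by a doxycycline-inducible promoter; compound on cells about two nights before reading with doxycycline added after day one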
# * = called active by the depositor; · = not tested or not shown. Sampled rows, rich in hits. Any-hit rate of the full collection: about 3.7%.
SMILES,UPR CHOP act,Mdm2 ligase inh,Mdm2-MdmX inh,B2AR ag,Dynein cargo inh,UPR XBP1 act,Mdm2-MdmX conf,FLuc counter
CCOC(=O)c1nnc(-c2ccc(C)cc2)nc1N1CCSCC1,1,-24,10,-1,1.3,0,·,·
CC1(C)Cc2c(sc3ncnc(NNC(=S)NCc4ccccc4)c23)CO1,0,·,54*,-7,-0.096,0,63*,84*
O=C(c1cnn2c1NC(c1ccco1)CC2C(F)(F)F)N1CCN(c2cccc(Cl)c2)CC1 (stereo unspecified),-2,-13,59*,11,-0.6,-4,51*,56*
CN(C)CCNC(=O)c1cc2c(s1)-c1ccc(Cl)cc1SC2,22,·,100*,33,·,-5,87*,57*
COc1ccc2[nH]c(=O)c(CN(Cc3cccs3)S(=O)(=O)c3cccc4nsnc34)cc2c1,1,-11,75*,19,0.34,0,76*,45*
CCOC(=O)C1(CCCc2ccccc2)CCN(C(=O)c2cc(C)nn2CC)CC1,0,·,-3,-3,·,-3,·,·
Cc1cc(-c2ccc(S(=O)(=O)N(C)c3ccc(C)c(C)c3)s2)on1,5,·,56*,-2,·,-7,54*,47*
CC(Oc1ccc(F)cc1)C(=O)N(CCC1=CCCCC1)c1c(N)n(Cc2ccccc2)c(=O)[nH]c1=O (stereo unspecified),0,·,32,2,·,-1,·,·
Cc1cc(C)nc(NC(=NCCc2c[nH]c3ccccc23)NC(=O)Nc2ccccc2)n1,1,-15,64*,4,-0.28,-3,34,63*
COc1ccc(N(CC(=O)NCc2ccc(C)cc2)S(=O)(=O)c2c(C)nn(C)c2C)cc1,2,1,5,-2,-0.096,-3,·,·
CCc1cc2ccccc2nc1SCC(=O)Nc1cc(C)on1,2,-1,27,5,0.19,-1,·,·
Cc1cc(N2CCN(C)CC2)nc2ccc(NC(=O)c3ccc4c(c3)OCO4)cc12,4,-4,55*,12,1.4,2,17,·
CCOC(=O)C1=C(NC(=S)NC(=O)c2ccccc2)c2ccccc2CC1C(C)C (stereo unspecified),0,-1,96*,3,0.17,-2,11,·
O=C(CCCN1C(=O)/C(=C/c2ccccc2Cl)SC1=S)Nc1ccccn1,-4,·,67*,-3,0.0018,-5,55*,21
COc1ccc(CC(=O)OC(C)C(=O)Nc2c(C)n(C)n(-c3ccccc3)c2=O)cc1OC (stereo unspecified),1,·,5,1,·,-1,·,·
Cc1ccc(CNC(=O)c2ccc3c(=O)c(O)c(-c4ccc(C)cc4)[nH]c3c2)cc1,3,15,58*,-2,0.039,10,55*,29
CC(C)=CCC/C(C)=C/CNC(=O)C[C@H]1C[C@H](C(=O)N(C(C)C)C(C)C)[C@@]2(C)c3[nH]c4ccc(Cl)cc4c3CCN2C1=O,5,·,51*,-4,·,11,1,·
COc1cccc(-c2sc3ccc(OC)cc3c2C#CC2(O)CCCCC2)c1,0,·,21,-1,·,-2,·,·
CC(=O)c1ccc(-c2ccc([C@H]3[C@@H]4C=CCC[C@@]4(C)C(=O)N3Cc3ccccc3)c(F)c2)cc1,1,6,54*,13,-0.35,2,16,·
N#C/C(=C\c1ccccc1O)C(=O)Nc1ccccn1,5,·,-42,8,·,-4,·,·
